In ChEMBL document CHEMBL3227971, “Synthesis and antibacterial activity of 2-oxocephalosporins” (1979):
Values after ≈ are worked out from the molar mass of the structure shown.

What was measured:
Type in all cases: functional
[1] = system: Pseudomonas aeruginosa; assay: Antimicrobial activity against Pseudomonas aeruginosa 9843 by two fold serial dilution technique
Outline: (§1)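 MIC determined by twofold serial broth dilution in nutrient broth, reported in μg/mL.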

[2] = system: Enterobacter cloacae; assay: Antimicrobial activity against Enterobacter cloacae 9656 by two fold serial dilution technique; outline: as §1
[3] = system: Morganella morganii; assay: Antimicrobial activity against Proteus morganii 15153 by two fold serial dilution technique; outline: as §1
[4] = system: Streptococcus pyogenes; assay: Antimicrobial activity against Streptococcus pyogenes 9604 by two fold serial dilution technique; outline: as §1
[5] = system: Klebsiella pneumoniae; assay: Antimicrobial activity against Klebsiella pneumoniae 15130 by two fold serial dilution technique; outline: as §1
[6] = system: Staphylococcus aureus; assay: Antimicrobial activity against penicillin-resistant Staphylococcus aureus 9606 by two fold serial dilution technique
Outline: (§2)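 MIC determined by twofold serial dilution in nutrient broth; values reported in μg/mL.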

[7] = system: Enterobacter cloacae; assay: Antimicrobial activity against Enterobacter cloacae 9659 by two fold serial dilution technique; outline: as §1
[8] = system: Staphylococcus aureus; assay: Antimicrobial activity against methicillin-resistant Staphylococcus aureus 15097 by two fold serial dilution technique; outline: as §2
[9] = system: Staphylococcus aureus; assay: Antimicrobial activity against Staphylococcus aureus 9537 by two fold serial dilution technique; outline: as §1
[10] = system: Escherichia coli; assay: Antimicrobial activity against Escherichia coli 15119 by two fold serial dilution technique; outline: as §1
[11] = system: Proteus mirabilis; assay: Antimicrobial activity against Proteus mirabilis 9716 by two fold serial dilution technique; outline: as §1
[12] = system: Staphylococcus aureus; assay: Antimicrobial activity against Staphylococcus aureus 9537 by two fold serial dilution technique in presence of 50% serum
[13] = system: Klebsiella pneumoniae; assay: Antimicrobial activity against Klebsiella pneumoniae 20468 by two fold serial dilution technique; outline: as §1
[14] = system: Serratia marcescens; assay: Antimicrobial activity against Serratia marcescens 20019 by two fold serial dilution technique; outline: as §1
[15] = system: Streptococcus pneumoniae; assay: Antimicrobial activity against Streptococcus pneumoniae 1985 by two fold serial dilution technique; outline: as §1
[16] = system: Providencia rettgeri; assay: Antimicrobial activity against Providencia rettgeri 21205 by two fold serial dilution technique; outline: as §1
[17] = system: Enterococcus faecalis; assay: Antimicrobial activity against Streptococcus faecalis 20688 by two fold serial dilution technique; outline: as §1
[18] = system: Escherichia coli; assay: Antimicrobial activity against Escherichia coli 20341 by two fold serial dilution technique; outline: as §1
[19] = system: Proteus mirabilis; assay: Antimicrobial activity against Proteus mirabilis 9900 by two fold serial dilution technique; outline: as §1

**Q.** Which MIC [1] does the source give for CC(=O)OCC1=C(C(=O)O)N2C(=O)[C@@H](NC(=O)Cc3cccs3)[C@H]2SC1=O here?
**A.** Its MIC is > 125 µg/mL.

**Q.** What about the MIC [2] of the same compound?
**A.** Its MIC is > 125 µg/mL.

**Q.** And the MIC [3]?
**A.** The MIC was > 125 µg/mL.

**Q.** And the MIC [4]?
**A.** Its MIC is 1 µg/mL (≈ 2.44 µM).

**Q.** What about the MIC [5] of the same compound?
**A.** Its MIC is > 125 µg/mL.

**Q.** What about the MIC [6] of the same compound?
**A.** Its MIC is 16 µg/mL (≈ 39 µM).

**Q.** And the MIC [7]?
**A.** Its MIC is > 125 µg/mL.

**Q.** And the MIC [8]?
**A.** The MIC was > 125 µg/mL.

**Q.** And the MIC [9]?
**A.** The MIC was 4 µg/mL (≈ 9.75 µM).

**Q.** And the MIC [10]?
**A.** The MIC was > 125 µg/mL.

**Q.** And the MIC [11]?
**A.** The MIC was 63 µg/mL (≈ 153 µM).

**Q.** And the MIC [12]?
**A.** The MIC was 63 µg/mL.

**Q.** What about the MIC [13] of the same compound?
**A.** The MIC was > 125 µg/mL.

**Q.** What about the MIC [14] of the same compound?
**A.** The MIC was > 125 µg/mL.

**Q.** What about the MIC [15] of the same compound?
**A.** The MIC was 1 µg/mL (≈ 2.44 µM).

**Q.** What about the MIC [16] of the same compound?
**A.** The MIC was > 125 µg/mL.

**Q.** What about the MIC [17] of the same compound?
**A.** Its MIC is 125 µg/mL (≈ 305 µM).

**Q.** And the MIC [18]?
**A.** The MIC was > 125 µg/mL.

**Q.** What about the MIC [19] of the same compound?
**A.** Its MIC is 32 µg/mL (≈ 78 µM).

**Q.** What does the source list for CC1=C(C(=O)O)N2C(=O)[C@@H](N)[C@H]2SC1=O.Cc1ccc(S(=O)(=O)O)cc1?
**A.** MIC [1]: > 125 µg/mL; MIC [2]: > 125 µg/mL; MIC [3]: > 125 µg/mL; MIC [4]: 125 µg/mL; MIC [5]: > 125 µg/mL; MIC [6]: > 125 µg/mL; MIC [7]: > 125 µg/mL; MIC [8]: 125 µg/mL; MIC [9]: 32 µg/mL; MIC [10]: > 125 µg/mL; MIC [11]: 125 µg/mL; MIC [12]: > 63 µg/mL; MIC [13]: > 125 µg/mL; MIC [14]: > 125 µg/mL; MIC [15]: 63 µg/mL; MIC [16]: 125 µg/mL; MIC [17]: 32 µg/mL; MIC [18]: > 125 µg/mL; MIC [19]: > 125 µg/mL

**Q.** For CC1=C(C(=O)O)N2C(=O)[C@@H](NC(=O)COc3ccccc3)[C@H]2SC1=O, which MIC [1] is on record?
**A.** The MIC was > 125 µg/mL.

**Q.** And the MIC [2]?
**A.** Its MIC is > 125 µg/mL.

**Q.** And the MIC [3]?
**A.** Its MIC is > 125 µg/mL.

**Q.** What about the MIC [4] of the same compound?
**A.** Its MIC is 32 µg/mL (≈ 88.3 µM).

**Q.** And the MIC [5]?
**A.** The MIC was > 125 µg/mL.

**Q.** What about the MIC [6] of the same compound?
**A.** The MIC was 125 µg/mL (≈ 345 µM).

**Q.** And the MIC [7]?
**A.** The MIC was > 125 µg/mL.

**Q.** What about the MIC [8] of the same compound?
**A.** Its MIC is > 125 µg/mL.

**Q.** What about the MIC [9] of the same compound?
**A.** Its MIC is 8 µg/mL (≈ 22.1 µM).

**Q.** What about the MIC [10] of the same compound?
**A.** Its MIC is > 125 µg/mL.

**Q.** What about the MIC [11] of the same compound?
**A.** Its MIC is 125 µg/mL (≈ 345 µM).

**Q.** What about the MIC [12] of the same compound?
**A.** The MIC was > 63 µg/mL.

**Q.** And the MIC [13]?
**A.** The MIC was > 125 µg/mL.

**Q.** What about the MIC [14] of the same compound?
**A.** Its MIC is > 125 µg/mL.

**Q.** What about the MIC [15] of the same compound?
**A.** The MIC was 32 µg/mL (≈ 88.3 µM).

**Q.** And the MIC [16]?
**A.** The MIC was > 125 µg/mL.

**Q.** What about the MIC [17] of the same compound?
**A.** The MIC was 63 µg/mL (≈ 174 µM).

**Q.** And the MIC [18]?
**A.** The MIC was > 125 µg/mL.

**Q.** What about the MIC [19] of the same compound?
**A.** The MIC was 125 µg/mL (≈ 345 µM).

**Q.** What does the source list for CC(=O)OCC1=C(C(=O)O)N2C(=O)[C@@H](NC(=O)Cc3cccs3)[C@H]2SC1 [CEPHALOTHIN]?
**A.** MIC [1]: > 125 µg/mL; MIC [2]: > 125 µg/mL; MIC [3]: > 125 µg/mL; MIC [4]: 0.13 µg/mL (≈ 0.328 µM); MIC [5]: 16 µg/mL (≈ 40.4 µM); MIC [6]: 0.5 µg/mL (≈ 1.26 µM); MIC [7]: > 125 µg/mL; MIC [8]: 32 µg/mL (≈ 80.7 µM); MIC [9]: 0.13 µg/mL (≈ 0.328 µM); MIC [10]: 16 µg/mL (≈ 40.4 µM); MIC [11]: 2 µg/mL (≈ 5.04 µM); MIC [12]: 8 µg/mL; MIC [13]: > 125 µg/mL; MIC [14]: > 125 µg/mL; MIC [15]: 0.06 µg/mL (≈ 0.151 µM); MIC [16]: 63 µg/mL (≈ 159 µM); MIC [17]: 32 µg/mL (≈ 80.7 µM); MIC [18]: 16 µg/mL (≈ 40.4 µM); MIC [19]: 1 µg/mL (≈ 2.52 µM)

**Q.** Which MIC [1] does the source give for CC1=C(C(=O)O)N2C(=O)[C@@H](NC(=O)Cc3cccs3)[C@H]2SC1=O here?
**A.** Its MIC is > 125 µg/mL.

**Q.** And the MIC [2]?
**A.** Its MIC is > 125 µg/mL.

**Q.** And the MIC [3]?
**A.** Its MIC is > 125 µg/mL.

**Q.** And the MIC [4]?
**A.** The MIC was 125 µg/mL (≈ 355 µM).

**Q.** And the MIC [5]?
**A.** The MIC was > 125 µg/mL.

**Q.** And the MIC [6]?
**A.** Its MIC is > 125 µg/mL.

**Q.** And the MIC [7]?
**A.** The MIC was > 125 µg/mL.

**Q.** And the MIC [8]?
**A.** Its MIC is > 125 µg/mL.

**Q.** And the MIC [9]?
**A.** Its MIC is 8 µg/mL (≈ 22.7 µM).

**Q.** What about the MIC [10] of the same compound?
**A.** Its MIC is > 125 µg/mL.

**Q.** And the MIC [11]?
**A.** Its MIC is 63 µg/mL (≈ 179 µM).

**Q.** What about the MIC [12] of the same compound?
**A.** Its MIC is > 63 µg/mL.

**Q.** What about the MIC [13] of the same compound?
**A.** The MIC was > 125 µg/mL.

**Q.** What about the MIC [14] of the same compound?
**A.** Its MIC is > 125 µg/mL.

**Q.** And the MIC [15]?
**A.** The MIC was 63 µg/mL (≈ 179 µM).

**Q.** What about the MIC [16] of the same compound?
**A.** Its MIC is > 125 µg/mL.

**Q.** What about the MIC [17] of the same compound?
**A.** Its MIC is 63 µg/mL (≈ 179 µM).

**Q.** And the MIC [18]?
**A.** The MIC was > 125 µg/mL.

**Q.** And the MIC [19]?
**A.** Its MIC is 63 µg/mL (≈ 179 µM).
